Entries after “also recorded” stand apart in the source; their conditions may differ.
What was measured:
[1] = system: HepG2; experiment: Mammalian cytotoxicity assay; assay type: cell-based; conditions: for concentration up to which no toxicity was exhibited (HepG2): range 0–62.6 μg/mL, 24 h; for non-toxic concentration as fold of bactericidal concentration (HepG2): vs bactericidal concentration against P. gingivalis
Procedure, shortened: (§1)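 Cells counted at about 80% confluence and seeded in 96-well plates: 10,000 cells/well for HEK-293, 3,000 cells/well for BEAS-2B and HepG2. Adhered 16 h at 37 °C, 5% CO2. Fresh medium with test compound at 0–62.6 μg/mL (from 1000× stocks) or 0.1% DMSO added, 24 h. Resazurin added 6 h; fluorescence read at 560/590 nm. Survival expressed relative to DMSO wells after medium-only blank subtraction.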

[2] = system: BEAS-2B; experiment: Mammalian cytotoxicity assay; assay type: cell-based, human; conditions: for concentration up to which no toxicity was observed (BEAS-2B): range 0–62.6 μg/mL, 24 h; for non-toxic concentration as fold of bactericidal concentration (BEAS-2B): vs bactericidal concentration against P. gingivalis
Procedure, shortened: as §1

[3] = system: HEK-293; experiment: Mammalian cytotoxicity assay; assay type: cell-based, human; conditions: for concentration up to which no toxicity was exhibited (HEK-293): range 0–62.6 μg/mL, 24 h; for non-toxic concentration as fold of bactericidal concentration (HEK-293): vs bactericidal concentration against P. gingivalis
Procedure, shortened: as §1

[4] = system: P. gingivalis ATCC 33277; experiment: Percent growth inhibition of planktonic P. gingivalis, colorimetric WST-1 assay; assay type: cell-based, Porphyromonas gingivalis; conditions: for P. gingivalis growth inhibition: 2.5 h after addition of WST-1; for inhibition at 100 µM / inhibition at 10 µM: Porphyromonas gingivalis, ATCC33277, read-out: P. gingivalis growth inhibition
[5] = Cytotoxic effect on oral epithelial cells; assay type: cell-based, human; conditions: human, OKF6/hTERT immortalized oral keratinocyte cells
[6] = system: immortalized oral keratinocyte (OKF6) cells; experiment: Cytotoxic effect on oral epithelial cells; assay type: cell-based, human; conditions: 24 h, microscopy
[7] = system: P. gingivalis ATCC 33277; experiment: Colony forming unit; assay type: cell-based, Porphyromonas gingivalis; conditions: 24 h exposure, CFUs counted after 5 days
Procedure, shortened: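 P. gingivalis ATCC 33277 at 1 × 10^8 cells/well, grown exponentially in supplemented BHI under anaerobic conditions in 96-well plates. Exposed 24 h to test compound in DMSO at 1, 10 or 100 μM. Negative controls were medium or DMSO; positive controls were tetracycline 2.81 μM and zafirlukast 25 and 50 μM. Cultures diluted 1:400, spread on blood agar, and CFUs counted after 5 days anaerobic.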

[8] = system: F. nucleatum ATCC 25586; experiment: Percent growth inhibition, colorimetric WST-1 assay; assay type: cell-based, Fusobacterium nucleatum; conditions: 24 h, 30 min after addition of WST-1
Procedure, shortened: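 F. nucleatum was grown in supplemented BHI to log phase (3–4 h after subculture), then seeded at 10^8 cells/well in 90 μL. It was exposed anaerobically to test compound in DMSO (1, 10, 100 μM) for 24 h. WST-1 reagent was added, and absorbance was read at 405 nm (reference 600 nm). % inhibition = 100 × [OD(control) − OD(treated)]/OD(control).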

[9] = system: P. gingivalis ATCC 33277 biofilm; experiment: Inhibition of mono-species biofilm growth, safranin staining; assay type: cell-based, Porphyromonas gingivalis; conditions: at all concentrations tested (10, 25, 50, and 100 μM), 48 h
Procedure, shortened: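 P. gingivalis ATCC 33277 at 1 × 10^8 bacteria/well, grown logarithmically in supplemented BHI in 96-well plates. Exposed to test compound in DMSO (10, 25, 50, 100 μM) for 48 h, anaerobic, gentle shaking. Negative controls were medium or DMSO; positive controls were tetracycline 2.81 μM and zafirlukast 50 μM. Medium removed, biofilm washed three times with PBS, stained with 0.1% safranin, and percentage biofilm growth determined.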

[10] = system: murine red blood cells (mRBCs); experiment: Hemolytic activity against murine red blood cells; assay type: cell-based; conditions: at concentrations up to 27 μg/mL, data not shown
[11] = at all concentrations tested (1, 10, and 100 μM)

For `COc1ccc(Cc2cn(C)c3ccc([N+](=O)[O-])cc23)cc1C(=O)NS(=O)(=O)c1ccccc1F` [Compound 21a], the “concentration up to which no toxicity was exhibited (HepG2)” value [1] was “up to 62.6 μg/mL”, the “non-toxic concentration as fold of bactericidal concentration (HepG2)” value (“non-toxic concentration as fold … (HepG2)” below) [1] was 11- to 13 fold and the “concentration up to which no toxicity was observed (BEAS-2B)” value [2] was “up to 62.6 μg/mL”. The “non-toxic concentration as fold of bactericidal concentration (BEAS-2B)” value (“non-toxic concentration as fold … (BEAS-2B)” for short) [2] was 11- to 13 fold, the “concentration up to which no toxicity was exhibited (HEK-293)” value [3] was “up to 62.6 μg/mL” and the “non-toxic concentration as fold of bactericidal concentration (HEK-293)” value (“non-toxic concentration as fold … (HEK-293)” below) [3] was 11- to 13 fold. For the same compound, the “P. gingivalis growth inhibition” value ([4]; 100 μM, 24 h) was “comparable or superior activity” and the inhibition at 100 µM [4] was 61 to 73%.

In the case of `COc1ccc(Cc2cn(C)c3ccc([N+](=O)[O-])cc23)cc1C(=O)NS(=O)(=O)c1ccccc1Cl` [Compound 21b], the “concentration up to which no toxicity was exhibited (HepG2)” value [1] is reported as “up to 62.6 μg/mL”, the “non-toxic concentration as fold … (HepG2)” value [1] is reported as 11- to 13 fold and the “concentration up to which no toxicity was observed (BEAS-2B)” value [2] is reported as “up to 31.3 μg/mL”. The “non-toxic concentration as fold … (BEAS-2B)” value [2] was 6 fold, the viability at 24 h, 10 µM [5] was 9 to 63% and the viability at 24 h, 100 µM [5] was 5 to 23%. The “cytotoxicity to OKF6 cells by cell morphology and density” value ([6]; 100 μM) was “slight increase in cytotoxicity”, the “concentration up to which no toxicity was exhibited (HEK-293)” value [3] was “up to 62.6 μg/mL” and the “non-toxic concentration as fold … (HEK-293)” value [3] was 11- to 13 fold. The “growth inhibition by CFU assay (bactericidal activity)” value (shortened to “growth inhibition by CFU assay”) ([7]; 10 μM, 10 µM) was “bactericidal”, the “P. gingivalis growth inhibition” value ([4]; 100 μM, 24 h) was “comparable or superior activity” and the inhibition at 100 µM [4] was 61 to 73%.

For `COc1ccc(Cc2cn(C)c3ccc([N+](=O)[O-])cc23)cc1C(=O)NS(=O)(=O)c1ccccc1Br` [Compound 21c], the “concentration up to which no toxicity was exhibited (HepG2)” value [1] was “up to 62.6 μg/mL”, the “non-toxic concentration as fold … (HepG2)” value [1] was 11- to 13 fold and the “concentration up to which no toxicity was observed (BEAS-2B)” value [2] was “up to 31.3 μg/mL”. For the same compound, the “non-toxic concentration as fold … (BEAS-2B)” value [2] was 6 fold, the viability at 24 h, 10 µM [5] was 9 to 63% and the viability at 24 h, 100 µM [5] was 5 to 23%. The “cytotoxicity to OKF6 cells by cell morphology and density” value ([6]; 10 μM) was “low toxicity”, the “cytotoxicity to OKF6 cells by cell morphology and density” value ([6]; 100 μM) was “slight increase in cytotoxicity” and the “concentration up to which no toxicity was exhibited (HEK-293)” value [3] was “up to 62.6 μg/mL”. For the same compound, the “non-toxic concentration as fold … (HEK-293)” value [3] was 11- to 13 fold, the “growth inhibition by CFU assay” value ([7]; 10 μM, 10 µM) was “bactericidal” and the “P. gingivalis growth inhibition” value ([4]; 100 μM, 24 h) was “comparable or superior activity”. It also gave an inhibition at 100 µM [4] of 61 to 73%.

For `COc1ccc(Cc2cn(C)c3ccc([N+](=O)[O-])cc23)cc1C(=O)NS(=O)(=O)c1c(F)cccc1F` [Compound 21d], the “growth inhibition against F. nucleatum” value ([8]; 1 μM) was “no activity”, the “growth inhibition against F. nucleatum” value ([8]; 10 μM) was “no activity” and the “growth inhibition by CFU assay” value ([7]; 10 μM) was “not bactericidal”. For the same compound, the “P. gingivalis growth inhibition” value ([4]; 100 μM, 24 h) was “comparable or superior activity” and the inhibition at 100 µM [4] was 61 to 73%.

With `COc1ccc(Cc2cn(C)c3ccc([N+](=O)[O-])cc23)cc1C(=O)NS(=O)(=O)c1ccc([N+](=O)[O-])cc1` [Compound 21g] the “growth inhibition by CFU assay” value ([7]; 10 μM) was “bactericidal”, the biofilm growth [9] was “at least 86%” and the “P. gingivalis growth inhibition” value ([4]; 10 μM, 24 h) was “comparable or superior activity”. The “P. gingivalis growth inhibition” value ([4]; 100 μM, 24 h) was “comparable or superior activity”.

In the case of `CCn1cc(Cc2ccc(OC)c(C(=O)NS(=O)(=O)c3ccc([N+](=O)[O-])cc3)c2)c2cc([N+](=O)[O-])ccc21` [Compound 22g], the “growth inhibition by CFU assay” value ([7]; 10 μM) is reported as “not bactericidal”, the “P. gingivalis growth inhibition” value ([4]; 10 μM, 24 h) is reported as “comparable or superior activity” and the “P. gingivalis growth inhibition” value ([4]; 100 μM, 24 h) is reported as “comparable or superior activity”.

In the case of `CCCn1cc(Cc2ccc(OC)c(C(=O)NS(=O)(=O)c3ccccc3F)c2)c2cc([N+](=O)[O-])ccc21` [Compound 23a], the “P. gingivalis growth inhibition” value ([4]; 1 μM, 24 h) is reported as “little to no activity”.

In the case of `CCCn1cc(Cc2ccc(OC)c(C(=O)NS(=O)(=O)c3ccc([N+](=O)[O-])cc3)c2)c2cc([N+](=O)[O-])ccc21` [Compound 23g], the “growth inhibition by CFU assay” value ([7]; 10 μM) is reported as “not bactericidal”, the “P. gingivalis growth inhibition” value ([4]; 1 μM, 24 h) is reported as “comparable or superior activity” and the “P. gingivalis growth inhibition” value ([4]; 10 μM, 24 h) is reported as “comparable or superior activity”. The “P. gingivalis growth inhibition” value ([4]; 100 μM, 24 h) was “comparable or superior activity”, the inhibition at 10 µM [4] was 77 to 90% and the “P. gingivalis growth inhibition” value [4, 11] was 60–90%.

With `CCCCn1cc(Cc2ccc(OC)c(C(=O)NS(=O)(=O)c3ccccc3F)c2)c2cc([N+](=O)[O-])ccc21` [Compound 24a] the “P. gingivalis growth inhibition” value ([4]; 1 μM, 24 h) was “little to no activity”.

For `CCCCn1cc(Cc2ccc(OC)c(C(=O)NS(=O)(=O)c3ccc([N+](=O)[O-])cc3)c2)c2cc([N+](=O)[O-])ccc21` [Compound 24g], the viability at 24 h, 10 µM [5] was 9 to 63%, the viability at 24 h, 100 µM [5] was 5 to 23% and the “cytotoxicity to OKF6 cells by cell morphology and density” value ([6]; 10 μM) was “low toxicity; also recorded: little to no cytotoxicity”. The “cytotoxicity to OKF6 cells by cell morphology and density” value ([6]; 100 μM) was “slight decrease in cell density”, the “growth inhibition by CFU assay” value ([7]; 100 μM) was “bactericidal activity” and the “P. gingivalis growth inhibition” value ([4]; 1 μM, 24 h) was “comparable or superior activity”. The “P. gingivalis growth inhibition” value ([4]; 10 μM, 24 h) was “comparable or superior activity”, the “P. gingivalis growth inhibition” value ([4]; 100 μM, 24 h) was “comparable or superior activity” and the inhibition at 10 µM [4] was 77 to 90%. The “P. gingivalis growth inhibition” value [4, 11] was 69–90%.

In the case of `COc1ccc(Cc2cn(CC(C)C)c3ccc([N+](=O)[O-])cc23)cc1C(=O)NS(=O)(=O)c1ccc([N+](=O)[O-])cc1` [Compound 25g], the “growth inhibition by CFU assay” value ([7]; 10 μM) is reported as “not bactericidal”, the “P. gingivalis growth inhibition” value ([4]; 100 μM, 24 h) is reported as “comparable or superior activity” and the inhibition at 100 µM [4] is reported as 61 to 73%.

For `COc1cc(C(=O)NS(=O)(=O)c2ccccc2C)ccc1Cc1cn(C)c2ccc(NC(=O)OC3CCCC3)cc12` [ZAF, zafirlukast, reference compound], the “concentration up to which no toxicity was exhibited (HepG2)” value [1] was “up to 62.6 μg/mL”, the “concentration up to which no toxicity was observed (BEAS-2B)” value [2] was “up to 62.6 μg/mL” and the viability at 24 h, 25 µM [5] was 41%. For the same compound, the “concentration up to which no toxicity was exhibited (HEK-293)” value [3] was “up to 31.3 μg/mL”.

Work on `C[C@@H]1[C@H](O)[C@@H](C)/C=C/C=C/C=C/C=C/C=C/C=C/C=C/[C@H](O[C@@H]2O[C@H](C)[C@@H](O)[C@H](N)[C@@H]2O)C[C@@H]2O[C@](O)(C[C@@H](O)C[C@@H](O)[C@H](O)CC[C@@H](O)C[C@@H](O)CC(=O)O[C@H]1C)C[C@H](O)[C@H]2C(=O)O` [amphotericin B] yielded a hemolytic activity [10] of 0%.

Source: paper PMC12123421 (Journal of medicinal chemistry, 2022)
